Results taken from ChEMBL document CHEMBL4007408, “Identification of Novel Triazole-Based Nicotinamide Phosphoribosyltransferase (NAMPT) Inhibitors Endowed with Antiproliferative and Antiinflammatory Activity” (J Med Chem, 2017).
Calls of active or inactive are those of the source. No cut-off for these calls is given here.

How the values were obtained:
[1] = target: Nicotinamide phosphoribosyltransferase (Mus musculus, UniProt Q99KQ4); experiment: Inhibition of recombinant mouse NAMPT expressed in bacterial expression system using nicotinamide as substrate after 1 hr by fluorescence based NMNAT-3 enzyme coupled assay; settings: read-out: IC50
SH-SY5Y = experiment: Cytotoxicity against human SH-SY5Y cells assessed as reduction in cell viability after 56 hrs by MTT assay; type: functional, cell-based; settings: Homo sapiens, SH-SY5Y, 56 h; read-out: EC50
Mus musculus [2] = experiment: In vivo inhibition of NAMPT in DNBS-induced BALB/c mouse colitis model assessed as reduction in loss of body weight at 20 mg/kg, ip bid administered for 3 days post DNBS challenge; type: functional, organism-based
Mus musculus [3] = experiment: In vivo inhibition of NAMPT in DNBS-induced BALB/c mouse colitis model assessed as reduction in mucosal congestion at 20 mg/kg, ip bid administered for 3 days post DNBS challenge; type: functional, organism-based
Mus musculus [4] = experiment: In vivo inhibition of NAMPT in DNBS-induced BALB/c mouse colitis model assessed as reduction in erosion at 20 mg/kg, ip bid administered for 3 days post DNBS challenge; type: functional, organism-based
Mus musculus [5] = experiment: In vivo inhibition of NAMPT in DNBS-induced BALB/c mouse colitis model assessed as reduction in hemorrhagic ulcerations at 20 mg/kg, ip bid administered for 3 days post DNBS challenge; type: functional, organism-based
Mus musculus [6] = experiment: In vivo inhibition of NAMPT in DNBS-induced BALB/c mouse colitis model assessed as reduction in neutrophil infiltration by measuring myeloperoxidase levels at 20 mg/kg, ip bid administered for 3 days post DNBS challenge by ELISA; type: functional, organism-based
Liver [7] = experiment: Drug level in human liver microsomes treated with N-(biphenyl-2-yl)-8-(4-(pyridin-3-yl)-1H-1,2,3-triazol-1-yl)octanamide after 60 mins by LC-ESI-MS analysis; type: ADME, microsome
Liver [8] = experiment: Drug level in Wistar Han rat liver microsomes treated with N-(biphenyl-2-yl)-8-(4-(pyridin-3-yl)-1H-1,2,3-triazol-1-yl)octanamide after 60 mins by LC-ESI-MS analysis; type: ADME, microsome
Liver [9] = experiment: Drug level in human liver microsomes treated with N-(7-(4-(Pyridin-3-yl)-1H-1,2,3-triazol-1-yl)heptyl)-[1,1'-biphenyl]-2-carboxamide after 60 mins in presence of NADPH-regenerating system by LC-UV analysis; type: ADME, microsome
Procedure, shortened: (§1)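 Substrate at 50 μM final, with rat or human liver microsomes at 1.0 mg/ml protein, in 50 mM Tris-HCl pH 7.4. Mix held 3.3 mM MgCl2, 1% acetonitrile and an NADPH-regenerating system (1.3 mM β-NADP, 3.3 mM glucose 6-phosphate, 0.4 U/ml G6PDH). Shaken 60 min at 37 °C, stopped with ice-cold acetonitrile. LC-UV gave % residual substrate versus a no-microsome control, mean of two replicates.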

Liver [10] = experiment: Drug level in Wistar Han rat liver microsomes treated with N-(7-(4-(Pyridin-3-yl)-1H-1,2,3-triazol-1-yl)heptyl)-[1,1'-biphenyl]-2-carboxamide after 60 mins in presence of NADPH-regenerating system by LC-UV analysis; type: ADME, microsome; procedure, shortened: as §1

Nicotinamide phosphoribosyltransferase, sequence (Q99KQ4 whole entry): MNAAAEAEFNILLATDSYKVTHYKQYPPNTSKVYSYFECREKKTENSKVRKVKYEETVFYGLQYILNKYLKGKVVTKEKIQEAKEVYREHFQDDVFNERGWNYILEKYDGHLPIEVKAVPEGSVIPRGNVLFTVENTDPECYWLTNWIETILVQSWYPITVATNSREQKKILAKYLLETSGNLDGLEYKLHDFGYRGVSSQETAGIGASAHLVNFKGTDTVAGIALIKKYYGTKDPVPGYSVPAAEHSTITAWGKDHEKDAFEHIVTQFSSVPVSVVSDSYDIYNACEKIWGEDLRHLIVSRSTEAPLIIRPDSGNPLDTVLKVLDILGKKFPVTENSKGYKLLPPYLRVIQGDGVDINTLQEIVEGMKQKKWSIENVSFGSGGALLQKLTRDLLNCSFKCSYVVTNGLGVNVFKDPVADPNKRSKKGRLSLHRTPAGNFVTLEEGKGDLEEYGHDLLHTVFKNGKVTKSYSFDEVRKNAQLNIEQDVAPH

Row | SMILES | EC50 (SH-SY5Y) [µM] | other results
1 | c1ccc(-c2ccccc2OCCc2ccc(Cn3cc(-c4cccnc4)nn3)cc2)cc1 | 0.0024 | IC50 [1]: 0.0156 µM
2 | C[C@@H]1C[C@H]2[C@@H]3CCC4=CC(=O)C=C[C@]4(C)[C@@]3(F)[C@@H](O)C[C@]2(C)[C@@]1(O)C(=O)CO |  | inhibition (Mus musculus [2]): Active; inhibition (Mus musculus [3]): Active; inhibition (Mus musculus [4]): Active; inhibition (Mus musculus [5]): Active; inhibition (Mus musculus [6]): Active
3 | c1ccc(-c2ccccc2Oc2ccc(CCCn3cc(-c4cccnc4)nn3)cc2)cc1 | > 0.5 | 
4 | Nc1ccccc1-c1ccccc1 |  | Drug metabolism (Liver [7]): Metabolite_Detected; Drug metabolism (Liver [8]): Metabolite_Detected
5 | NC(=O)c1ccccc1-c1ccccc1 |  | Drug metabolism (Liver [9]): Metabolite_Detected; Drug metabolism (Liver [10]): Metabolite_Detected
6 | c1ccc(-c2ccccc2OCCCc2ccc(-n3cc(-c4cccnc4)nn3)cc2)cc1 | 0.071 | 
7 | O=S(=O)(NCCCCCCCn1cc(-c2cccnc2)nn1)c1ccccc1Br | 0.162 | 
8 | c1ccc(-c2ccccc2-c2cn(CCCCCCn3cc(-c4cccnc4)nn3)nn2)cc1 | 0.0366 | 
9 | O=C(CCCCCCCc1cc(-c2cccnc2)on1)Nc1ccccc1-c1ccccc1 | 0.0598 | IC50 [1]: 0.0499 µM
10 | O=C(CCCCCCCc1cc(-c2cccnc2)[nH]n1)Nc1ccccc1-c1ccccc1 | 0.384 | 
11 | O=C(NCCCCCCCn1cc(-c2cccnc2)nn1)Nc1ccccc1-c1ccccc1 | 0.007 | IC50 [1]: 0.0324 µM
12 | c1ccc(-c2ccccc2OCCCCCCCCn2cc(-c3cccnc3)nn2)cc1 | 0.0082 | IC50 [1]: 0.0254 µM
13 | O=C(Nc1ccccc1-c1ccccc1)OCCCCCCCCn1cc(-c2cccnc2)nn1 | 0.255 | 
14 | O=C(CCCCCCCc1nnc(-c2cccnc2)[nH]1)Nc1ccccc1-c1ccccc1 | 0.0829 | IC50 [1]: 0.269 µM
15 | c1ccc(-c2ccccc2OCCCCCCCn2cc(-c3cccnc3)nn2)cc1 | 0.015 | IC50 [1]: 0.0313 µM
16 | O=C(O)CCCCCCCn1cc(-c2cccnc2)nn1 |  | Drug metabolism (Liver [7]): Metabolite_Detected; Drug metabolism (Liver [8]): Metabolite_Detected
17 | c1ccc(-c2ccccc2CNCCCCCCn2cc(-c3cccnc3)nn2)cc1 | 0.202 | 
18 | c1ccc(-c2ccccc2CNCCCCCCCn2cc(-c3cccnc3)nn2)cc1 | 0.237 | 
19 | O=S(=O)(NCCCCCCCCn1cc(-c2cccnc2)nn1)c1ccccc1Br | 0.171 | 
20 | O=C(CCCCCCCc1nnc(-c2cccnc2)o1)Nc1ccccc1-c1ccccc1 | 0.369 | 
21 | c1ccc(-c2ccccc2CNCCCCCCCCn2cc(-c3cccnc3)nn2)cc1 | 0.205 | 
